# Screening data from PubChem BioAssay.
# T cell HTS: T cell immune modulators affecting CD8 T cell-vesicle binding; 2C CD8+ T cell-vesicle binding, flow cytometry; hits give low values; response (vesicle binding), % at 7 µM; AID 2052; 330,000 compounds, 0.068% hits;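 active = response, share of CD8 T cells binding vesicles, and their 90th percentile fluorescence all below set limits, cut at about 80% in these data, passing the limit was not always enough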;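 also: values below 100% mean blocked vesicle binding to the CD8+ T cells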
#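 Incubation: binding step 1.5 h, 37 °C, antibody labelling 20 min, ice; system: murine 2C transgenic CD8+ T lymphocytes; technique: cytometric PE anti-B7-1 and Alexa647 anti-CD8 signals after 1% paraformaldehyde fixation; also added: QL9-charged Drosophila Ld/ICAM-1/B7-1 vesicles; control set: naked versus QL9-loaded vesicles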
# ALR H2O2 inh: inhibitors of human sulfhydryl oxidase ALR; inhibition, % (test concentration not listed); purified ALR, DTT oxidation, H2O2 HRP-luminol luminescence; AID 485317; P55789; 290,000 compounds, 3.8% hits;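 active = mean replicate inhibition above about 79%, with every replicate also reaching it, limit read from the data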
# Target sequence (P55789 whole entry, looked up): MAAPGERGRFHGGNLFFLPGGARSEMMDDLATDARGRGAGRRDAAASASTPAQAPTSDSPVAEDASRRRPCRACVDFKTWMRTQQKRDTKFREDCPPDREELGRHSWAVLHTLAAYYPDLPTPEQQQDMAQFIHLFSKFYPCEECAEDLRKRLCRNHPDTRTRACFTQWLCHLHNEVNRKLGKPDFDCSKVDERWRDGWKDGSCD
# N-glyco inh: N-linked glycosylation inhibition; reporter increase, % at 12.5 µM; D54 ERlucT glycosylation luciferase reporter, 24 h; percent of 100 nM tunicamycin response; 360,000 compounds, 0.23% hits;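 active = mean luciferase reporter signal, scaled so untreated is 0 and the glycosylation-blocking control 100, at or above a set limit in every replicate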;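 also: luciferase carries N-glycosylation sites so blocking glycosylation raises the light; 0% = median of neutral control wells and 100% = median of 100 nM tunicamycin wells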
# Active calls of the source: *; i = inactive; ? = inconclusive; · = no result shown. This excerpt belongs to a sample that is enriched for hits.
SMILES,T cell HTS,ALR H2O2 inh,N-glyco inh
COc1cc(/C(C)=N/NC(=O)C(O)(c2ccccc2)c2ccccc2)ccc1O,178,98*,0
O=C(/C=C/c1ccc([N+](=O)[O-])s1)N1CCCC1,491,·,18
CC1OC(OCC2OC(Oc3c(-c4ccc(O)cc4)oc4cc(O)cc(O)c4c3=O)C(O)C(O)C2O)C(O)C(O)C1O (stereo not drawn),237,70,-1
CC(C)CC(N)c1csc(NC(=O)c2cc(C(C)(C)C)nn2Cc2ccccc2)n1 (stereo not drawn),·,·,-13
COc1ccccc1N1CCN(C(=O)CSc2nnnn2C2CC2)CC1,·,·,1
CCCOc1cccc(C2C(C(=O)c3cc4ccccc4o3)=C(O)C(=O)N2c2cc(C)on2)c1 (stereo not drawn),366,11,0
COC(=O)CCCC(=O)OC,206,·,3
CCc1ccccc1NNC(=O)c1cc(C)on1,912,-9,2
C[C@H](CO)N1C[C@H](C)[C@@H](CN(C)S(=O)(=O)c2ccccc2)Oc2c(NC(=O)Cc3ccccc3)cccc2C1=O,587,0,28*
Cc1ccccc1NC(=O)NC1(C(=O)N2CCC(C(N)=O)CC2)CCCCC1,184,-2,1
Cc1cc(SCC(=O)c2cccc([N+](=O)[O-])c2)nc(=O)[nH]1,587,49,-3
COc1cc(/C=N/NC(=O)c2cccc(NC(=O)c3ccccc3)c2)ccc1O,163,98*,1
COC(=O)c1ccc(C)c(NC(=O)CSc2sc3c(O)cc(=O)[nH]c3c2C#N)c1,439,?,1
O=C(/C=C/c1ccco1)c1ccc(NC(=O)C23CC4CC(CC(C4)C2)C3)cc1,198,·,-3
CC(NC(=S)Nc1cccc(F)c1)C(c1cccs1)N1CCOCC1 (stereo not drawn),283,-2,1
O=C(CSc1nc(=O)n(CCN2CCOCC2)c2c1CCCC2)Nc1ccc(F)cc1F,416,-4,0
O=C(NC1CC1)c1ccc(CSCc2cccc(F)c2)o1,i,99*,-2
CC(OC(=O)CSc1ccc([N+](=O)[O-])cc1)C(=O)NC1CC1 (stereo not drawn),273,0,1
CCn1c(-c2cc(-c3ccc(C)cc3)nc3ccccc23)n[nH]c1=S,347,·,2
Cn1cccc1C(=O)NCc1ccc(S(N)(=O)=O)cc1,227,2,0
Cc1cc(Nc2ccccc2C(=O)O)n(-c2cccc(Cl)c2)n1,601,98*,1
CC(=O)C1=C(C)NC(SCc2ccc(C#N)cc2)=C(C#N)C1c1ccco1 (stereo not drawn),196,33,-1
CC(=O)N1CCc2cc(NC(=O)C3(C)CCN3Cc3ccc(C(C)C)cc3)ccc21 (stereo not drawn),·,·,-3
COc1ccc(/C=C(\C#N)C(=O)NCC2CCCO2)cc1OC (stereo not drawn),225,37,0
COc1ccc(Nc2ncc(C(=O)O)c3ccccc23)cc1,153,-25,2
SMILES,T cell HTS,ALR H2O2 inh,N-glyco inh
CC(C)(C)n1nnnc1C(c1ccncc1)N1CCN(c2ccc(O)cc2)CC1 (stereo not drawn),372,98*,1
COc1ccc(S(=O)(=O)NC(=O)C2(C)CCN2C(=O)Cc2ccc(C(C)(C)C)cc2)cc1 (stereo not drawn),·,·,1
O=C(CSc1nccn1-c1ccc(Cl)cc1)N1CCCc2ccccc21,192,-23,-7
COc1ccc(NC(=O)COC(=O)CNC(=O)c2cccs2)cc1Cl,217,-1,1
COc1cccc(-n2ccnc2SCC(=O)NCc2ccccc2)c1,259,-3,-2
O=Cc1cccn1Cc1ccccc1[N+](=O)[O-],88,-20,4
Cc1cccc2nc(CSCc3ccco3)cn12,452,98*,-5
COc1ccc(N2C(=O)/C(=C/N(C)C)NC2=S)cc1,285,70,-1
NC(=S)NNC(=O)COc1ccccc1O,439,89*,1
Cc1ccc(NCc2nnc3n2CCCCC3)c(C)c1,239,99*,3
C=CC[n+]1ccn(-c2nc3ccccc3nc2[N-]S(=O)(=O)c2cccs2)c1,204,95*,2
CN(C)CCn1c2c(c(SCC(=O)Nc3nccs3)nc1=O)CCCC2,413,96*,-1
